Source: ChEMBL document CHEMBL1155357, “The synthesis of 2- and 3-aryl indoles and 1,3,4,5-tetrahydropyrano[4,3-b]indoles and their antibacterial and antifungal activity” (2009)
Values after ≈ are worked out from the molar mass of the structure shown. Active and inactive are the calls of the source. No cut-off for these calls is given here.

Experiments:
Klebsiella pneumoniae = test: Antimicrobial activity against Klebsiella pneumoniae ATCC 13831 after 6 hrs; assay type: functional; settings: ATCC 13831, 6 h
How it was run: (§1)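 Broth microdilution MIC. Compounds were dissolved in acetone at a 5 mg/mL starting concentration, added to wells containing sterile water, then serially doubled down. Inoculum was 1 × 10⁶ CFU/mL, incubated 37 °C for 24 h. Then 0.2 mg/mL p-iodonitrotetrazolium violet was added and colour read after 6 h. MIC was the lowest concentration without growth. Acetone and ciprofloxacin (starting 0.01 mg/mL) served as controls. At least triplicate, on consecutive days.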

Candida albicans = test: Antimicrobial activity against Candida albicans ATCC 10231 after 24 hrs; assay type: functional; settings: ATCC 10231, 24 h
How it was run: (§2)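 Yeast MIC by serial doubling dilution. Compounds were dissolved in acetone at a 5 mg/mL starting concentration into sterile-water wells. Inoculum was 1 × 10⁶ CFU/mL at 37 °C for 24 h plus a further 24 h. Then 0.2 mg/mL p-iodonitrotetrazolium violet was added and colour read after 24 h. MIC was the lowest concentration showing no growth. Acetone and amphotericin B (starting 0.01 mg/mL) served as controls. At least triplicate, on consecutive days.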

Escherichia coli [1] = test: Antimicrobial activity against Escherichia coli ATCC 8739 at 1250 ug/mL after 6 hrs; assay type: functional, organism-based
Staphylococcus aureus [2] = test: Antimicrobial activity against Staphylococcus aureus ATCC 6538 after 6 hrs; assay type: functional; settings: ATCC 6538, 6 h; how it was run: as §1
Bacillus cereus = test: Antimicrobial activity against Bacillus cereus ATCC 11778 after 6 hrs; assay type: functional; settings: ATCC 11778, 6 h; how it was run: as §1
Cryptococcus neoformans [3] = test: Antimicrobial activity against Cryptococcus neoformans ATCC 90112 after 24 hrs; assay type: functional; settings: ATCC 90112, 24 h; how it was run: as §2
Escherichia coli [4] = test: Antimicrobial activity against Escherichia coli ATCC 8739 after 6 hrs; assay type: functional; settings: ATCC 8739, 6 h; how it was run: as §1
Staphylococcus aureus [5] = test: Antimicrobial activity against Staphylococcus aureus ATCC 6538 at 1250 ug/mL after 6 hrs; assay type: functional, organism-based
Cryptococcus neoformans [6] = test: Antimicrobial activity against Cryptococcus neoformans ATCC 90112 at 1250 ug/mL after 24 hrs; assay type: functional, organism-based

| MIC (Klebsiella pneumoniae) | MIC (Candida albicans) | MIC (Staphylococcus aureus [2]) | MIC (Bacillus cereus) | MIC (Cryptococcus neoformans [3]) | MIC (Escherichia coli [4]) | SMILES | Activity (Escherichia coli [1]) | Activity (Staphylococcus aureus [5]) | Activity (Cryptococcus neoformans [6]) |
| --- | --- | --- | --- | --- | --- | --- | --- | --- | --- |
| 313 µg/mL (≈ 1240 µM) | 235 µg/mL (≈ 928 µM) | 625 µg/mL (≈ 2470 µM) | 313 µg/mL (≈ 1240 µM) |  |  | COc1ccc(-c2cc3cc(OC)ccc3[nH]2)cc1 | inactive |  |  |
| 208 µg/mL (≈ 932 µM) | 156 µg/mL (≈ 699 µM) | 469 µg/mL (≈ 2100 µM) | 625 µg/mL (≈ 2800 µM) | 78 µg/mL (≈ 349 µM) |  | COc1ccc(-c2c[nH]c3ccccc23)cc1 | inactive |  |  |
| 313 µg/mL (≈ 1400 µM) | 156 µg/mL (≈ 699 µM) | 635 µg/mL (≈ 2840 µM) | 156 µg/mL (≈ 699 µM) | 58.5 µg/mL (≈ 262 µM) | 625 µg/mL (≈ 2800 µM) | COc1ccc(-c2cc3ccccc3[nH]2)cc1 |  |  |  |
| 313 µg/mL (≈ 1100 µM) | 313 µg/mL (≈ 1100 µM) |  | 235 µg/mL (≈ 829 µM) | 29.3 µg/mL (≈ 103 µM) | 313 µg/mL (≈ 1100 µM) | COc1cc(-c2c[nH]c3ccccc23)cc(OC)c1OC |  | inactive |  |
| 313 µg/mL (≈ 942 µM) | 156 µg/mL (≈ 470 µM) | 156 µg/mL (≈ 470 µM) | 235 µg/mL (≈ 707 µM) | 261 µg/mL (≈ 786 µM) | 469 µg/mL (≈ 1410 µM) | COc1cc(-c2c[nH]c3ccccc23)c(OC)cc1Br |  |  |  |
| 261 µg/mL (≈ 1030 µM) | 156 µg/mL (≈ 616 µM) | 313 µg/mL (≈ 1240 µM) | 156 µg/mL (≈ 616 µM) | 29.3 µg/mL (≈ 116 µM) | 521 µg/mL (≈ 2060 µM) | COc1ccc(-c2c[nH]c3ccc(OC)cc23)cc1 |  |  |  |
| 313 µg/mL (≈ 1620 µM) | 156 µg/mL (≈ 807 µM) | 469 µg/mL (≈ 2430 µM) | 625 µg/mL (≈ 3230 µM) | 625 µg/mL (≈ 3230 µM) | 1250 µg/mL (≈ 6470 µM) | c1ccc(-c2cc3ccccc3[nH]2)cc1 [2-PHENYL-1H-INDOLE] |  |  |  |
| 469 µg/mL (≈ 2100 µM) | 469 µg/mL (≈ 2100 µM) | 156 µg/mL (≈ 699 µM) | 3.9 µg/mL (≈ 17.5 µM) |  |  | COc1ccc2[nH]c(-c3ccccc3)cc2c1 | inactive |  | inactive |
| 469 µg/mL (≈ 2430 µM) | 19.5 µg/mL (≈ 101 µM) | 39 µg/mL (≈ 202 µM) | 19.5 µg/mL (≈ 101 µM) | 65.1 µg/mL (≈ 337 µM) | 156 µg/mL (≈ 807 µM) | c1ccc(-c2c[nH]c3ccccc23)cc1 [3-PHENYLINDOLE] |  |  |  |
| 313 µg/mL (≈ 999 µM) | 156 µg/mL (≈ 498 µM) | 313 µg/mL (≈ 999 µM) | 156 µg/mL (≈ 498 µM) | 32.5 µg/mL (≈ 104 µM) | 625 µg/mL (≈ 1990 µM) | COc1ccc2[nH]c(-c3cc(OC)c(OC)c(OC)c3)cc2c1 |  |  |  |
| 313 µg/mL (≈ 999 µM) | 313 µg/mL (≈ 999 µM) | 313 µg/mL (≈ 999 µM) | 156 µg/mL (≈ 498 µM) | 29.3 µg/mL (≈ 93.5 µM) | 313 µg/mL (≈ 999 µM) | COc1ccc2[nH]cc(-c3cc(OC)c(OC)c(OC)c3)c2c1 |  |  |  |
| 313 µg/mL (≈ 1250 µM) | 156 µg/mL (≈ 621 µM) | 156 µg/mL (≈ 621 µM) | 78 µg/mL (≈ 310 µM) | 313 µg/mL (≈ 1250 µM) | 235 µg/mL (≈ 935 µM) | COc1ccc2[nH]cc(-c3ccccc3C=O)c2c1 |  |  |  |
| 313 µg/mL (≈ 1400 µM) | 78 µg/mL (≈ 349 µM) | 39.1 µg/mL (≈ 175 µM) | 15.6 µg/mL (≈ 69.9 µM) | 235 µg/mL (≈ 1050 µM) | 625 µg/mL (≈ 2800 µM) | COc1ccc2[nH]cc(-c3ccccc3)c2c1 |  |  |  |
| 313 µg/mL (≈ 1320 µM) | 313 µg/mL (≈ 1320 µM) | 235 µg/mL (≈ 990 µM) | 156 µg/mL (≈ 657 µM) |  | 468 µg/mL (≈ 1970 µM) | COc1ccc2[nH]c(-c3ccccc3C)cc2c1 |  |  |  |
| 391 µg/mL (≈ 1380 µM) | 117 µg/mL (≈ 413 µM) | 469 µg/mL (≈ 1660 µM) | 20 µg/mL (≈ 70.6 µM) | 313 µg/mL (≈ 1100 µM) | 313 µg/mL (≈ 1100 µM) | COc1cc(-c2cc3ccccc3[nH]2)cc(OC)c1OC |  |  |  |
| 313 µg/mL (≈ 1180 µM) | 235 µg/mL (≈ 886 µM) | 625 µg/mL (≈ 2360 µM) | 156 µg/mL (≈ 588 µM) | 39 µg/mL (≈ 147 µM) | 313 µg/mL (≈ 1180 µM) | COc1ccc2[nH]cc(-c3ccccc3C(C)=O)c2c1 |  |  |  |
| 313 µg/mL (≈ 1290 µM) | 156 µg/mL (≈ 641 µM) | 625 µg/mL (≈ 2570 µM) | 625 µg/mL (≈ 2570 µM) | 625 µg/mL (≈ 2570 µM) | 938 µg/mL (≈ 3860 µM) | c1ccc2[nH]c(-c3cccc4ccccc34)cc2c1 |  |  |  |
| 313 µg/mL (≈ 1320 µM) | 117 µg/mL (≈ 493 µM) | 29.3 µg/mL (≈ 123 µM) | 19.5 µg/mL (≈ 82.2 µM) | 625 µg/mL (≈ 2630 µM) | 313 µg/mL (≈ 1320 µM) | COc1ccc2[nH]cc(-c3ccccc3C)c2c1 |  |  |  |
